Data on three molecules can be found in ChEMBL document CHEMBL3526028 (Drug Metab Dispos, 2013).

Each structure is given as a SMILES string.

A short description of data set [1]: Elimination half life in mouse brain at 10 nCi/ml, icv. Type of data set: ADME, organism-based. The following applies: icv or intrathecal, read-out: beta t1/2 (converted). An outline of the steps:
(§1)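 Intracerebral microinjection into the S2 cortex of anaesthetized mice, 0.2 µL of [3H]-drug (10 nCi/ml) with [14C]-carboxyl-inulin in ECF buffer. Ipsilateral cerebrum radioactivity was followed over time, up to 60 min for methotrexate. Elimination rate constant keff came from regression of percent remaining versus time, and half-life from keff. n=3-4.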

Data set [2] can be described thus: Drug uptake in mouse brain ipsilateral cerebrum assessed as radiolabelled compound after 30 mins at 0.1 uM, intracerebral microinjection. Type of data set: ADME, tissue-based. To be noted: in vivo, other, 0.5 h. An outline of the steps:
(§2)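 Male C57BL/6 wild-type mice under ketamine 100 mg/kg plus xylazine 10 mg/kg i.p., on a stereotaxic frame. 0.2 µL was injected over 2 min into the S2 cortex, 3.8 mm lateral to bregma and 2.5 mm deep. Injectate: [3H]-drug plus [14C]-carboxyl-inulin, 10 nCi/ml each, in ECF buffer pH 7.4. Needle held 4 min. Ipsilateral cerebrum harvested at 30 min and counted by scintillation. Retention normalized to inulin. n=3-4.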

Data set [3] relates to Mus musculus. Put plainly: Brain efflux index in wild type mouse assessed as transport of compound from ipsilateral cerebrum to the circulating blood across the blood-brain barrier at 10 nCi/ml, intracerebral microinjection after 30 mins. Type of data set: ADME, organism-based. To be noted: other, 0.5 h. In outline: (§3)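 Intracerebral microinjection under ip ketamine (100 mg/kg)/xylazine (10 mg/kg). Stereotaxic needle at 3.8 mm lateral to bregma, 2.5 mm deep, into S2 cortex. 0.2 µL [3H]-drug (10 nCi/ml) with [14C]-carboxyl-inulin (10 nCi/ml) in ECF buffer pH 7.4 given over 2 min. Ipsilateral cerebrum taken at set times, homogenised in 5% BSA and counted by scintillation. Retained/injected ratio normalised to inulin; n=3-4.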

In data set [4] the test system is Mus musculus. Put plainly: Brain efflux index in Mrp2 deficient mouse assessed as transport of compound from ipsilateral cerebrum to the circulating blood across the blood-brain barrier at 10 nCi/ml, intracerebral microinjection after 60 mins. The following applies: other, 1 h. The data set is classed as ADME, organism-based. In outline:
as §3

Data set [5] relates to Mus musculus. Put plainly: Brain efflux index in Bcrp1 deficient mouse assessed as transport of compound from ipsilateral cerebrum to the circulating blood across the blood-brain barrier at 10 nCi/ml, intracerebral microinjection after 30 mins. To be noted: other, 0.5 h. The data set is classed as ADME, organism-based. In outline:
as §3

Data set [6] can be described thus: Drug uptake in mouse brain ipsilateral cerebrum assessed as radiolabelled compound after 30 mins at 0.1 uM, intracerebral microinjection in presence 100 mM probenecid OAT inhibitor. The data set is classed as ADME, tissue-based. The following applies: in vivo, other, 0.5 h. In outline: as §2
Data set [7] is described as follows: Drug uptake in mouse brain ipsilateral cerebrum assessed as radiolabelled compound after 30 mins at 0.1 uM, intracerebral microinjection in presence 100 mM benzylpenicillin OAT inhibitor. Type of data set: ADME, tissue-based. The following applies: in vivo, other, 0.5 h. An outline of the steps:
as §2

Data set [8] deals with Mus musculus. Kind of data set: Brain efflux index in Bcrp1 deficient mouse assessed as transport of compound from ipsilateral cerebrum to the circulating blood across the blood-brain barrier at 10 nCi/ml, intracerebral microinjection after 30 mins relative to wild type. Type of data set: ADME, organism-based. The following applies: other, 0.5 h. An outline of the steps:
as §3

Data set [9] has as its system Brain. Kind of data set: Ratio of efflux clearance to clearance in brain measured in mouse at 0.3 uCi/ml by in vitro brain slice uptake technique. Type of data set: ADME, tissue-based.
The subject of data set [10] is Brain. Put plainly: Efflux clearance mouse brain measured per gm of tissue at 0.3 uCi/ml by in vitro brain slice uptake technique. Type of data set: ADME.
The nature of data set [11]: Drug uptake in mouse cerebrum.
Data set [12] is described as follows: Elimination rate constant mouse brain at 10 nCi/ml.
For data set [13], the system named is Mus musculus. Kind of data set: Brain efflux index in Mrp2 deficient mouse assessed as transport of compound from ipsilateral cerebrum to the circulating blood across the blood-brain barrier at 10 nCi/ml, intracerebral microinjection after 30 mins relative to wild type. The following applies: other, 0.5 h.
The test system of data set [14] is Mus musculus. Kind of data set: Brain efflux index in wild-type mouse assessed as transport of compound from ipsilateral cerebrum to the circulating blood across the blood-brain barrier at 10 nCi/ml, intracerebral microinjection after 30 mins in presence 100 mM probenecid OAT inhibitor. To be noted: other, 0.5 h.
Data set [15] has as its system Mus musculus. Kind of data set: Brain efflux index in wild-type mouse assessed as transport of compound from ipsilateral cerebrum to the circulating blood across the blood-brain barrier at 10 nCi/ml, intracerebral microinjection after 30 mins in presence 100 mM benzylpenicillin OAT inhibitor. The following applies: other, 0.5 h.
In data set [16] the test system is Mus musculus. Put plainly: Brain efflux index in wild type mouse assessed as transport of compound from ipsilateral cerebrum to the circulating blood across the blood-brain barrier at 10 nCi/ml, intracerebral microinjection after 30 mins in presence 100 mM probenecid OAT inhibitor relative to wild type. To be noted: other, 0.5 h.
Data set [17] concerns Mus musculus. Put plainly: Brain efflux index in wild type mouse assessed as transport of compound from ipsilateral cerebrum to the circulating blood across the blood-brain barrier at 10 nCi/ml, intracerebral microinjection after 30 mins in presence 100 mM benzylpenicillin OAT inhibitor relative to wild type. To be noted: other, 0.5 h.
Data set [18] can be described thus: Drug uptake in mouse brain ipsilateral cerebrum assessed as radiolabelled compound after 30 mins at 0.1 uM, intracerebral microinjection in presence of 1 mM unlabelled compound. The data set is classed as ADME, tissue-based. To be noted: in vivo, other, 0.5 h. In outline:
as §2

Data set [19] in a line: Drug uptake in mouse brain ipsilateral cerebrum assessed as radiolabelled compound after 30 mins at 0.1 uM, intracerebral microinjection in presence of 50 mM unlabelled compound. The following applies: in vivo, other, 0.5 h. The data set is classed as ADME, tissue-based. In outline: as §2
Data set [20] concerns Mus musculus. Put plainly: Brain efflux index in wild-type mouse assessed as transport of compound from ipsilateral cerebrum to the circulating blood across the blood-brain barrier at 10 nCi/ml, intracerebral microinjection after 30 mins in presence of 1 mM unlabelled compound. The following applies: other, 0.5 h.
For data set [21], the system named is Mus musculus. Kind of data set: Brain efflux index in wild-type mouse assessed as transport of compound from ipsilateral cerebrum to the circulating blood across the blood-brain barrier at 10 nCi/ml, intracerebral microinjection after 30 mins in presence of 50 mM unlabelled compound. To be noted: other, 0.5 h.
Data set [22] relates to Mus musculus. Kind of data set: Brain efflux index in wild type mouse assessed as transport of compound from ipsilateral cerebrum to the circulating blood across the blood-brain barrier at 10 nCi/ml, intracerebral microinjection after 30 mins in presence of 1 mM unlabelled compound relative to wild type. To be noted: other, 0.5 h.
Data set [23] has as its system Mus musculus. Put plainly: Brain efflux index in wild type mouse assessed as transport of compound from ipsilateral cerebrum to the circulating blood across the blood-brain barrier at 10 nCi/ml, intracerebral microinjection after 30 mins in presence of 50 mM unlabelled compound relative to wild type. The following applies: other, 0.5 h.
Data set [24] has as its system Brain. Kind of data set: Elimination half life in mouse brain. The data set is classed as ADME, tissue-based. The following applies: in vivo. In outline:
as §1

Consider `CN(Cc1cnc2nc(N)nc(N)c2n1)c1ccc(C(=O)N[C@@H](CCC(=O)O)C(=O)O)cc1` [METHOTREXATE], for which the half-life in data set [1] was 28.8 min. For the same molecule, the Drug uptake in data set [2] is recorded as 36.2%; in data set [6], 75.8%; in data set [7], 90%; in [11], 3.2%. Further, the BEI is 63.8% in the data set with Mus musculus [3]; 57.2% in the data set with Mus musculus [4]; 46.4% with Mus musculus [5]; 72.7% in the data set on Mus musculus [8]; 90% with Mus musculus [13]; 24.2% in the data set on Mus musculus [14]. For the same molecule, the BEI with Mus musculus [15] was 13.7%; with Mus musculus [16], 37.9%; in the data set with Mus musculus [17] it was 21.4%. The Ratio with Brain [9] was 0.05. The CL in the data set on Brain [10] is 20.23 µL/min/g. This molecule also showed a k el in [12] of 0.000397 s⁻¹.
For the molecule `Nc1nc2[nH]cc(CCc3ccc(C(=O)N[C@@H](CCC(=O)O)C(=O)O)cc3)c2c(=O)[nH]1` [PEMETREXED], the half-life in [1] is 39 min. Moreover, the Drug uptake in data set [2] came to 51.1%; in data set [18] it was 71.7%; in data set [19], 95.7%; in data set [6], 72.4%; in data set [7], 90%. Further, the BEI was 48.9% with Mus musculus [3]; 58.3% with Mus musculus [4]; 43.9% in the data set on Mus musculus [5]; 89.7% with Mus musculus [8]; 28.3% in the data set with Mus musculus [20]; 4.3% in the data set with Mus musculus [21]. Further, the BEI in the data set with Mus musculus [14] is reported as 27.6%; in the data set on Mus musculus [15], 12.2%; in the data set on Mus musculus [22], 57.8%; with Mus musculus [23], 8.8%; in the data set on Mus musculus [16], 56.5%; in the data set on Mus musculus [17] it was 25%. The same molecule showed a CL in the data set with Brain [10] of 11.04 µL/min/g. Further, the k el in data set [12] is 0.000297 s⁻¹.
On to `CCCC(CCC)C(=O)O` [VALPROIC ACID], for which the “beta t1/2” value with Brain [24] is given as 2 min.
